Assay results reported in the RNAGym collection of RNA variant scans (doi:10.1126/science.aae0568).
This sample holds only a part of the variants without activity.

B1: tRNA (parent)
chain: GUUCCGUUGGCGUAAUGGUAACGCGUCUCCCUCCUAAGGAGAAGACUGCGGGUUCGAGUCCCGUACGGAACG

Variants of: B1
Test: yeast fitness relative to wild type (ratio to wild type); higher = fitter; tRNA-Arg(CCU), competitive growth, 37 C, YPD
Summary of the method: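 Gene amplicons from the start population and from each of six end populations were read by 100-nucleotide paired-end sequencing. Those end populations came from pooled Saccharomyces cerevisiae strains carrying tRNA-Arg(CCU) gene variants at the native locus, competed in YPD at 37°C for 24 hours. Fitness relative to wild type was worked out from changes in genotype frequencies. Genotypes needed ≥ 100 starting reads, and estimates < 0.5 were set to 0.5.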

Variant	yeast fitness
C4A A15C C60U U64A C66A G68A A69G	≤ 0.5
C4A A37U A43G G58C C60G	0.654
C4A C5G G39C	≤ 0.5
U3G G39A A40G	≤ 0.5
C4A A43U U47G	≤ 0.5
C4A A14G C24U U32G A43G C66U	0.573
C4A A65U C66A	≤ 0.5
U3G U8C A45G	0.702
C4A A21G A45U A69U	0.655
C4A A14G C22G C29U	0.569
C4A A14U A20C U28G C61U C62A	≤ 0.5
C4A C5G G51A C60U G67A	≤ 0.5
U3G U35A	0.533
C4A C5U C22U C31A C34A	≤ 0.5
C4A C11G A69U	≤ 0.5
U3G C30G A40G	0.836
C4A A57C C61G	≤ 0.5
C4A A20G C24G C31G C62U	0.598
U3G G50A	0.817
C4A A42G	0.991
C4A A42C	0.794

Variant	yeast fitness
C4A C5G A20C A40U	0.5
C4A A20U C24U U26G C27U A36C A45U C55G	0.607
C4A A43U C60A	≤ 0.5
C4A A20C U47A	≤ 0.5
C4A C5U G17A G52C	0.581
U3G C22G C29A	≤ 0.5
U3G C24U C34U A40G C55G	≤ 0.5
C4A C5A A20U C46U G48A	≤ 0.5
C4A C5U C22G G44C	≤ 0.5
C4A A21U C27A G41C A70G	≤ 0.5
C4A A20C	0.64
U3G U64G	0.716
U3G G10A A21C U28A G68C	≤ 0.5
C4A C5G G50A U53A C60U G63C	0.614
C4A A37C G56A G68U	0.699
U3G C30U G48C	0.593
C4A A42U C55G	≤ 0.5
C4A A20U C34A G63C G67C A69U	≤ 0.5
U3G U13C A14U C29A	0.672
U3G C11U U19C A20U A43U C62G C66A A69C	≤ 0.5
C4A C5A G23A	≤ 0.5

Variant	yeast fitness
C4A C5G C24G C29U	≤ 0.5
U3G C49G	0.809
U3G C49A	0.655
U3G C22A	0.682
C4A A37U G51A	≤ 0.5
C4A C11G C31U G38C	0.552
C4A A14C U19A A69C	0.53
C4A A45U	0.818
C4A A45G	0.808
U3G U16C G39C A45C C49G	≤ 0.5
U3G C22A C24U U35G A45U	≤ 0.5
C4A C11G U13A A20C C22U A36C	0.705
U3G C24U C31U C61U	0.57
U3G U35G A37U U47C G56C A69C	≤ 0.5
C4A A65C	0.658
C4A A15U G18C G56C G67A	≤ 0.5
U3G C31A	0.747
U3G C31G	0.874
U3G C22A G25C C33U A69C	0.507
U3G G18A G25A C29A	≤ 0.5
U3G U16C G39C A45C C49G A69U	≤ 0.5

Variant	yeast fitness
U3G C30G C62U	≤ 0.5
C4A A36C A42G	≤ 0.5
U3G C62A	0.75
U3G G12A	0.682
U3G U13G A14C G39C G41A C60G C61U C62G A65U	0.543
C4A A57G C62G C66G	≤ 0.5
U3G C11U C55G	≤ 0.5
C4A A37G A45C C66G	≤ 0.5
C4A A14U A20C U28G U32A	≤ 0.5
C4A A15G G17A A21C U28A A40U	≤ 0.5
C4A A15U C61A	0.78
C4A A15C A69C	≤ 0.5
U3G C27A C61A C62U	≤ 0.5
C4A A14G G52C C66U	≤ 0.5
C4A A15C U35A C49A	0.545
C4A A14C A21C C22U C24U C29U U53C	0.568
U3G C31G U64A C66U G68C	≤ 0.5
C4A A14C C24U G25A C34A	0.571
C4A A42G U64A	≤ 0.5
U3G U53C C66U A69U	0.548
